From ChEMBL document CHEMBL5038617, “1,2,4-Triazole-3-thione compounds with a 4-ethyl alkyl/aryl sulfide substituent are broad-spectrum metallo-β-lactamase inhibitors with re-sensitization activity” (Eur J Med Chem, 2021) come the findings set out here.

Data set [1] concerns Bacteria. The data set is described as follows: Inhibition of bacterial Metallo-beta-lactamase VIM-1 (unknown origin) assessed as substrate hydrolysis at 25 uM using meropenem as substrate by UV-visible spectrometry analysis. The essentials:
(§1)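 Purified MBL enzyme at 1–70 nM final, in 50 mM HEPES pH 7.5 at 30 °C with 0.5% DMSO. Reporter substrate 150 µM imipenem or meropenem; hydrolysis read at 300 nm. […] Ki measured when inhibition exceeded 75%, by competitive-model v0/vi vs [I] slope or Dixon plot. Some runs used 10 min enzyme–inhibitor preincubation. Triplicate.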

Data set [2] deals with Bacteria. The data set can be described thus: Inhibition of bacterial Metallo-beta-lactamase VIM-4 (unknown origin) assessed as substrate hydrolysis at 25 uM using meropenem as substrate by UV-visible spectrometry analysis. The essentials: as §1
Data set [3] relates to Bacteria. The data set is described as follows: Inhibition of bacterial Metallo-beta-lactamase VIM-2 (unknown origin) assessed as substrate hydrolysis at 100 uM using meropenem as substrate by UV-visible spectrometry analysis. The method in brief:
as §1

The subject of data set [4] is Bacteria. The data set can be described thus: Inhibition of bacterial Metallo-beta-lactamase IMP-1 (unknown origin) assessed as substrate hydrolysis at 100 uM using meropenem as substrate by UV-visible spectrometry analysis. The essentials: as §1
For data set [5], the system named is Bacteria. The data set can be described thus: Inhibition of bacterial New Delhi metallo-beta-lactamase 1 (unknown origin) assessed as substrate hydrolysis at 100 uM using meropenem as substrate by UV-visible spectrometry analysis. The essentials: as §1
The nature of data set [6]: Inhibition of bacterial Metallo-beta-lactamase IMP-1 (unknown origin) assessed as substrate hydrolysis using meropenem as substrate by UV-visible spectrometry analysis. More on the design: species or system Bacteria. The essentials: as §1
For data set [7], the target named is Hydroxyacylglutathione hydrolase, mitochondrial (Homo sapiens, UniProt Q16775). The data set is described as follows: Inhibition of recombinant human Glyoxalase-2 assessed as reduction of substrate level using S-D-lactoylglutathione as substrate by spectrophotometric method. The method in brief: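 Recombinant human glyoxalase II (5–25 nM) in 100 mM MOPS pH 7.2 at 25 °C. Substrate S-D-lactoylglutathione loss followed at 240 nm (ε 3.1 mM−1cm−1). Inhibitor in DMSO added to the substrate mix, and the reaction started with enzyme. Duplicate.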

A short description of data set [8]: Inhibition of bacterial New Delhi metallo-beta-lactamase 1 (unknown origin) assessed as substrate hydrolysis using meropenem as substrate by UV-visible spectrometry analysis. More on the design: species or system Bacteria. The method in brief:
as §1

Data set [9] can be described thus: Inhibition of bacterial Metallo-beta-lactamase VIM-1 (unknown origin) assessed as substrate hydrolysis using meropenem as substrate by UV-visible spectrometry analysis. More on the design: species or system Bacteria. The essentials:
as §1

Data set [10] concerns HeLa. The data set can be described thus: Cytotoxicity against human HeLa cells assessed as LDH release measured after 24 hrs by CytoTox96 nonradioactive assay. The class given is functional, cell-based. The method in brief:
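HeLa cells (20,000/well) incubated 24 h at 37 °C, 5% CO2 in DMEM with 10% FBS, 4.5 mg/mL glucose and 2 mM L-glutamine, with compound up to 250 µM. LDH release measured. Medium-only control and Triton X-100 maximum-release control included. % cytotoxicity = 100 × sample/maximum release. IC50 taken as 50% cytotoxicity.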

Data set [11] is described as follows: Inhibition of bacterial Metallo-beta-lactamase VIM-2 (unknown origin) assessed as substrate hydrolysis using meropenem as substrate by UV-visible spectrometry analysis. More on the design: species or system Bacteria. The method in brief:
as §1

Data set [12] in a line: Cytotoxicity against human PBMC cells assessed as cell viability measured after 24 hrs by flowcytometry method. Type of data set: toxicity, cell-based. Particulars: for IC50: pbmc. The essentials: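 PBMC from four individual donors were isolated by density centrifugation, frozen, thawed and resuspended at 1.10e6/mL in RPMI with 10% FBS. Compound added from 20 mM DMSO stock by serial dilution in RPMI; final concentrations 500–7.8 µM, in duplicate. After 24 h, live cells counted by flow cytometry using FSC/SSC gating. IC50 calculated for each donor.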

Data set [13] deals with Klebsiella pneumoniae. The data set can be described thus: Synergistic antibacterial activity against Klebsiella pneumonia VA 416/02 clinical isolate strain producing Metallo-beta-lactamase VIM-4 assessed as meropenem MIC in presence of meropenem incubated for 24 hrs by broth microdilution method. Particulars: VA 416/02, 24 h. For orientation: In broth dilution the organism is exposed to a series of concentrations in liquid medium.

Data set [14] deals with Klebsiella pneumoniae. The data set can be described thus: Synergistic antibacterial activity against Klebsiella pneumonia 7023 clinical isolate strain producing Metallo-beta-lactamase VIM-1 assessed as meropenem MIC in presence of meropenem incubated for 24 hrs by broth microdilution method. The class given is functional. The method in brief: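 CLSI broth microdilution in Mueller-Hinton broth with 5 × 10^4 CFU/well. Meropenem two-fold serial dilutions tested with and without inhibitor fixed at 32 µg/mL, inhibitor added before antibiotic. DMSO ≤1%. […] Growth controls included. Triplicate.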

Data set [15] is described as follows: Inhibition of bacterial Metallo-beta-lactamase VIM-4 (unknown origin) assessed as substrate hydrolysis using meropenem as substrate by UV-visible spectrometry analysis. More on the design: species or system Bacteria. The method in brief:
as §1

For data set [16], the system named is A549. The data set can be described thus: Cytotoxicity against human A549 cells assessed as cell viability measured after 48 hrs by RealTime-glo MT assay. The class given is functional, cell-based. Particulars: A549, 48 h. The method in brief:
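A549 cells incubated up to 48 h in DMEM with varying compound concentrations. Viable cell number read by bioluminescent real-time viability assay (NanoLuc luciferase with cell-permeant prosubstrate). Viability expressed relative to DMSO-only control culture, and IC50 derived.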

In data set [17] the test system is Bacteria. The data set can be described thus: Inhibition of bacterial Metallo-beta-lactamase IMP-1 (unknown origin) assessed as substrate hydrolysis at 25 uM using meropenem as substrate by UV-visible spectrometry analysis. The essentials:
as §1

In data set [18] the test system is Bacteria. The data set can be described thus: Inhibition of bacterial Metallo-beta-lactamase VIM-2 (unknown origin) assessed as substrate hydrolysis at 25 uM using meropenem as substrate by UV-visible spectrometry analysis. The method in brief:
as §1

A value given as a limit tells only on which side of the number the result lay.

By inhibition is commonly meant the share of the control response that was lost under treatment. What is called Ki is a measure of affinity in units of concentration, obtained from inhibition or displacement. For orientation: IC50 means the midpoint of a concentration-inhibition curve. Broadly, the MIC is the lowest concentration found to suppress growth.

Turning to `S=c1[nH]nc(-c2ccc(-c3ccccc3)cc2)n1CCSCc1ccccc1`, the inhibition in [1] was under 15%; in [2], under 15%; in data set [3] it was under 30%; in data set [4] it was 60%; in data set [5] it was under 30%.

Take `S=c1[nH]nc(-c2ccccc2)n1CCSCc1ccccc1`: the Ki in data set [6] stood at 19.6 µM; in [8] it was 22.3 µM; in [9], 0.21 µM; in [11] it was 0.24 µM; in data set [15] it was 0.31 µM. For the same molecule, the IC50 in [7] is 52 µM; in data set [10] it was 152 µM; in data set [12] it was “Non-Toxic”. The MIC in data set [13] was found to be 4 µg/mL; in data set [14], 2 µg/mL.

As to `O=[N+]([O-])c1ccc(O)c(CSCCn2c(-c3ccccc3)n[nH]c2=S)c1`, the Ki was determined as 11.9 µM in data set [8], 0.58 µM in data set [9], 0.21 µM in data set [11] and 0.25 µM in [15]. Also, the IC50 is over 250 µM in data set [10] and 125 µM in data set [16]. Besides, the IC50 at 24 h in data set [12] (human, PBMC cells) is over 500 µM. In addition, the inhibition in data set [4] was determined as 62%. For the same molecule, the MIC worked out at 4 µg/mL in [13] and 1 µg/mL in data set [14].

Regarding `S=c1[nH]nc(-c2cccc(-c3ccccc3)c2)n1CCSCc1ccccc1`, the inhibition in data set [17] was 21%; in [5], under 30%; in data set [18] it was under 15%. The MIC in data set [13] and in [14] was 16 µg/mL throughout. The Ki in [15] amounted to 0.89 µM.

With `S=c1[nH]nc(Cc2ccc3ccccc3c2)n1CCSCc1ccccc1`, the inhibition was under 15% in data set [1]; 23% in [2]; under 30% in data set [3]; 70% in data set [4]; under 30% in data set [5].

On to `Cn1cccc1-c1n[nH]c(=S)n1CCSCc1ccccc1`, for which the Ki in data set [6] came to 9.04 µM; in data set [8] it was 28 µM; in [9] it was 0.23 µM; in [11] it was 0.34 µM; in data set [15], 0.25 µM. Also, the IC50 in [10] is over 250 µM; in data set [16], over 250 µM; in data set [12], “Non-Toxic”. For the same molecule, the results for the MIC in data set [13] and in data set [14] were 1 µg/mL and 2 µg/mL, respectively. Moreover, the inhibition in [5] was 75%.
